Sampled rows, rich in hits. Any-hit rate of the full collection: about 1.6%.
TPT1 inhibitor – Candida albicans TPT1 enzyme inhibitors, primary screen, biochemical, fluorescence polarization; recombinant caTPT1, FP RNA substrate dephosphorylation; inhibition, % at 5 µM; 300,000 tested, 0.81% active; AID 1962, 2009;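 active = inhibition above the mean of all tested compounds plus 3 SD, set per screening campaign, cut at about 24% in these data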;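 also: plate controls were DMSO alone for no effect and ferristatin control at 100 nM for full effect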
HNF4A DNA FP – change in binding of human HNF4A to DNA, primary screen, biochemical, fluorescence polarization, FITC-DNA; AID 1224865, 2016; 1 h; 360,000 tested, 0.3% active; activity change, % at 10 µM; in the data active = activity change above about 30%, passing the limit was not always enough
Target sequence (P41235 whole entry, looked up): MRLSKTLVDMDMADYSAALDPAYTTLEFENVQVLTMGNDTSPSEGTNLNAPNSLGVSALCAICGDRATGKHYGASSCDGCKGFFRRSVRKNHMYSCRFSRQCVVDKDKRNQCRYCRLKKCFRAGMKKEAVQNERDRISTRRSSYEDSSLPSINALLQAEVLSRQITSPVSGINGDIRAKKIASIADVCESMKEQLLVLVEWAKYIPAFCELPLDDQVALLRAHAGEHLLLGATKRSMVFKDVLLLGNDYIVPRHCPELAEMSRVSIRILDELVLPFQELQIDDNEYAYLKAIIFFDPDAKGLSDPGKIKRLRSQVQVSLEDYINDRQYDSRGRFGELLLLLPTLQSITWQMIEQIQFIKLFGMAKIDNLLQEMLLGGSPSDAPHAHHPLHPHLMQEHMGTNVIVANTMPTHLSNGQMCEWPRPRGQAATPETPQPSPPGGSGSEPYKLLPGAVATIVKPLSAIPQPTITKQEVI
SENP1 inh – human SENP1 catalytic domain inhibitors, primary screen, biochemical, FRET, uHTS; recombinant SENP1 catalytic domain, CyPet-SUMO1-YPet FRET cleavage; inhibition, % at 10 µM; Sentrin-specific protease 1 (Homo sapiens), Q9P0U3; 360,000 tested, 0.21% active;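 active = inhibition at least 30% at 10 µM, raw YFP signal under a set limit, fluorescence ratio 0.5 to 1.5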;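 also: 0% = enzyme with DMSO and 100% = no enzyme wells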
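Assay system – human recombinant His6-tagged SENP1 catalytic domain enzyme · Input – SENP1 enzyme, 20 pM final · Buffer or medium – Tris pH 8 buffer plus EDTA, NaCl, BME, BSA, NP40, catalase · Schedule – 50 min reaction at room temperature · Technique – FRET read of cyan and yellow fluorescence · Control set – no-enzyme wells low, DMSO-plus-enzyme wells high control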
Rpn11 inh – Rpn11 (PSMD14) deubiquitinase inhibitors, primary screen, biochemical, fluorescence polarization, uHTS; 26S proteasome non-ATPase regulatory subunit 14 (Homo sapiens), O00487; inhibition, % at 20 µM; human 26S proteasome, Ub4-pepOG fluorescence polarization; 20S core pre-blocked with epoxomicin; 360,000 tested, 0.59% active;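 active = inhibition at 20 µM, scaled to each plate's controls, above about 33%, limit read from the data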
CSN deneddyl inh – inhibitors of CSN-mediated cullin deneddylation, primary screen, biochemical, fluorescence polarization, uHTS; inhibition, % at 12.5 µM; 360,000 tested, 0.38% active; Purified CSN, SCF-Nedd8-OG deneddylation; COP9 signalosome complex subunit 5 (Homo sapiens), Q92905;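 active = pattern-corrected inhibition above about 35%, with an unprinted fluorescence ratio check between 0.5 and 1.5, limit read from the data, passing the limit was not always enough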;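 also: 0% = enzyme with substrate and 100% = substrate without enzyme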
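Detection – fluorescence polarization · System – HEK293T-derived human Csn5 enzyme · Controls – substrate-only high control, full reaction low control · Timing – 90 min, room temperature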
TPT1 inh confirm – Candida albicans TPT1 inhibitors, confirmation, biochemical, fluorescence polarization, triplicate; shares compounds with TPT1 inhibitor; recombinant caTPT1, RNase T1 coupled; inhibition, % at 5 µM; 2,400 tested, 74% active; AID 2149, 2009;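 active = inhibition above the primary screen limit, the mean inhibition of all tested compounds plus 3 SD, cut at about 25% in these data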
RNase T1 inh – RNase T1 inhibitors, counter-screen for TPT1 inhibitor project, biochemical, fluorescence polarization; 2,400 tested, 83% active; shares compounds with TPT1 inhibitor; inhibition, % at 5 µM; RNase T1 cleavage, 1536-well;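 active = inhibition above the solvent-only control well mean plus 3 SD, limit set per screening run, cut at about 23% in these data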;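 also: plate controls were DMSO wells with enzyme for no effect and wells without RNase T1 for full effect; inhibitors block cleavage so intact labeled substrate keeps polarization high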
Target sequence (P00651 whole entry, looked up): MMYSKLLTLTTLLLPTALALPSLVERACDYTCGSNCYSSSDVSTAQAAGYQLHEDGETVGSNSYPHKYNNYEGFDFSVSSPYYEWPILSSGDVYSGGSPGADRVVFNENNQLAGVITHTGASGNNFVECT
* marks the source's active call; other numbers are inactive results; . = no result shown.

SMILES	TPT1 inhibitor	HNF4A DNA FP	SENP1 inh	Rpn11 inh	CSN deneddyl inh	TPT1 inh confirm	RNase T1 inh
O=C1S/C(=C\c2ccc(N3CCOCC3)o2)C(=O)N1Cc1ccc(F)cc1	142*	130	-21	.	115	168*	165*
CN1CCc2c(sc3c2C(=O)NC(c2ccc(-c4ccc(Cl)cc4)o2)N3)C1 (centres undefined)	91*	31	-33	.	12	86*	96*
CN(C)S(=O)(=O)N1CCCC(C(=O)c2ccc(C(F)(F)F)cc2)C1 (centres undefined)	-3	-2	-1	-6	-3	.	.
COc1ccc2c(c1)CC/C(=C\Nc1ccc3c(c1)OCO3)C2=O	65*	45*	-23	.	15	74*	87*
N=C1/C(=C/c2coc3ccccc3c2=O)C(=O)N=C2SC(c3ccco3)=NN12	59*	23	-41	.	-65	88*	97*
S=C(NCc1ccco1)NCC1CCCO1 (centres undefined)	-1	-3	-6	1	-10	.	.
O=C(Nc1ccc2c(c1)OCO2)[C@@H]1[C@@H]2C(=O)N(C3CCCCC3)C(=O)[C@@H]2C2c3ccccc3C=CN21 (some centres undefined)	62*	.	.	.	.	52*	63*
OCCc1ccc(O)c(-n2nc3ccccc3n2)c1	-8	1	-2	6	6	.	.
CCc1ccc(/C=C/C(=O)c2cc(Br)ccc(=O)c2O)cc1	25*	-1	9	0	25	25*	33*
Cn1cc(/C=C/c2cc[n+](C)cc2)c2cc(Cl)ccc21	60*	93	-24	.	0	68*	70*
O=c1[nH][nH]c2c1[C@H](C1CCCC1)O[C@H](CCc1ccccc1)C2	.	-1	-2	.	5	.	.
Cc1ccc(CNC(=O)c2ccc(N3CCC4(CC3)CC(c3cccc(Br)c3)=NO4)c(NC(=O)c3ccc(Br)cc3)c2)cc1	.	14	1	36	4	.	.
O=S(=O)(c1ccc(F)c(F)c1)N1CCN(CCc2ccccc2)CC1	1	0	2	3	5	.	.
Cc1ccc([N+](=O)[O-])c(NC(=O)COC(=O)CCNS(=O)(=O)c2cccs2)c1C	.	2	2	0	4	.	.
COc1ccccc1NC(=O)c1sc2nc(-c3ccco3)ccc2c1N	28*	21	-22	42*	17	19	27*
Cc1ccc(NC(=O)c2cccc(C(F)(F)F)c2)cc1NC(=O)c1[nH]cnc1C(N)=O	.	0	1	-5	4	.	.
COc1ccccc1-n1c(C)cc(/C=C2/C(=N)N3C(=NC2=O)SN=C3S(C)(=O)=O)c1C	0	5	-88	6	1	.	.
CCCCc1ccc(CC2S/C(=C(\C#N)C(=O)N3CCOCC3)N(c3ccccc3)C2=O)cc1 (centres undefined)	35*	0	34*	10	2	62*	74*
Cc1ccccc1-n1c(SCC(=O)NC(N)=O)nc2sc(-c3ccccc3)cc2c1=O	31*	1	-6	8	5	6	11
CN1CCN(c2ccc(C(F)(F)F)cc2NC(=O)Nc2ccccc2)CC1	-8	0	1	6	-3	.	.
CNC(=O)c1c(NC(=O)c2ccc(S(=O)(=O)N3CCCCC3)cc2)sc2c1CCN(C(C)C)C2	29*	14	-38	36	11	30*	39*
CC1=[N+](C)N(c2ccccc2)C(=O)C1N=Cc1ccccc1Cl (centres undefined)	-1	-2	1	-1	-7	.	.
O=c1c(O)c(-c2cccs2)oc2ccc(Cl)cc12	-5	-23	-24	-4	7	.	.
CC(=O)N1CCc2c(sc(NC(=O)c3cccc(N4C(=O)CCC4=O)c3)c2C(N)=O)C1	33*	34	-92	34	25	41*	56*
COCCCNC(=O)/C(C#N)=C1\N=C(NC(=O)c2cccs2)c2ccccc21	31*	19	-29	19	12	10	15
SMILES	TPT1 inhibitor	HNF4A DNA FP	SENP1 inh	Rpn11 inh	CSN deneddyl inh	TPT1 inh confirm	RNase T1 inh
CCOc1cc(/C=C2/C(=O)ON=C2C)cc(Br)c1O	40*	3	4	25	9	111*	122*
COc1ccc(NS(=O)(=O)c2cc(N/C(=N\S(=O)(=O)c3ccccc3)c3ccc(F)cc3)ccc2Cl)cc1	1	0	3	5	2	.	.
Cn1cc(C=O)c2cc(F)ccc21	-2	-2	0	10	-10	.	.
CN[C@H]1C[C@H]2c3[nH]c4ccc(-c5ccc(OC)cc5)cc4c3CCN2C(=O)[C@H]1[C@H](C)O	.	8	-52	22	5	.	.
COc1ccc(C(=O)c2sc3nc(-c4ccc(OC)cc4)ccc3c2N)cc1	54*	16	-22	23	4	83*	91*
COC(=O)C1=CO[C@@H](O[C@@H]2O[C@H](CO)[C@@H](O)[C@H](O)[C@H]2O)C2C1CC(O)O[C@H]2C (some centres undefined)	.	-1	0	4	4	.	.
CC(C)(C)NC(=O)C1N(c2cccnc2)C(=O)C2C(C(=O)Nc3ccccc3F)C3(C)C=CC21O3 (centres undefined)	73*	5	-1	-10	-3	7	10
O=C(c1ccc2c(c1)OCO2)[C@@H]1[C@@H]2C(=O)N(C3CCCCC3)C(=O)[C@@H]2C2c3ccccc3C=CN21 (some centres undefined)	.	1	-9	0	0	.	.
CCOc1cccc2cc(-c3nnc(NCc4ccc5c(c4)OCO5)s3)c(=O)oc12	4	52*	-27	0	46*	.	.
CCC(C)NC(=O)c1cc2c(=O)[nH]c3ccc(C)cc3c2s1 (centres undefined)	29*	1	0	5	16	7	14
C=CCn1c(=O)/c(=C2/Sc3ccccc3N2CC)s/c1=C1/C(=O)NN=C1C	44*	.	.	.	.	48*	59*
CC(C)CSC1=NSC2=NC(=O)/C(=C\c3coc4ccccc4c3=O)C(=N)N12	43*	2	-28	-34	-75	10	26*
CCOC(=O)C1=C(C)OC(N)=C(C#N)C1c1ccc(C)o1 (centres undefined)	1	-2	-5	-9	4	.	.
O=C(O)c1ccc(N2C(=O)CC(SC(=Nc3ccccc3)Nc3ccccc3)C2=O)cc1 (centres undefined)	-1	-2	2	-2	-3	.	.
CCC(C)c1ccc(S(=O)(=O)N2CCN(CC(O)COCC3CCCO3)CC2)cc1 (centres undefined)	.	-2	1	4	1	.	.
COc1cc(NC(=S)NCCCN2CCOCC2)cc(OC)c1	1	2	1	-1	-10	.	.
COc1cccc(OC)c1C(=O)Nc1ccccc1Sc1ccccc1	0	1	1	1	-3	.	.
